Bioassay records as filed in PubChem BioAssay.
Sampled rows, rich in hits. Any-hit rate of the full collection: about 2.1%.
MIN6 prolif: MIN6 beta-cell proliferation induction. 330,000 compounds, 0.29% hits. MIN6 cells proliferation, ATPlite luminescence, 48 h; cells starved in 0.2% serum; 100% = growth in 10% serum. proliferation, % at 10 µM;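 active means compounds whose signal lies at least 3.5 SD above the mean of all wells on their plate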;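 further: 0% = DMSO-treated cells in low-serum medium and 100% = 10% serum control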
NOD2-RIPK2 inh: blocks binding of human NOD2 to RIPK2. O43353. CHO BLA complementation NOD2-RIPK2, CCF4 ratio. inhibition, % at 4.98 µM. 360,000 compounds, 0.38% hits. AID 624267; in the data active means inhibition above about 21%;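 further: 0% = vehicle only and 100% = reference blocker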
MC4R ag barr: activates human MC4R beta-arrestin recruitment | U2OS MC4R beta-arrestin complementation, luminescence; percent of melanotan II response, DMSO zero | activation, % at 8.9 µM | 360,000 compounds, 0.98% hits;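 active means activation above a per-plate cutoff, the mean activation of sample wells on that plate plus 3 SD, cut at about 8% in these data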
MC4R antag cAMP: blocks human MC4R cAMP signaling; MC4R-expressing cells, MTII-stimulated cAMP, LANCE TR-FRET; 360,000 compounds, 0.48% hits; P32245; inhibition, % at 6.5 µM;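 active means inhibition above its plate's cutoff, the mean of tested wells on that plate plus 3 SD, cut at about 29% in these data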;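 further: 0% = Melanotan II alone and 100% = Melanotan II plus saturating MCL0020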
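system = U2OS cells with stable human MC4R expression | also added = Melanotan II challenge after compound preincubation | dosing = one concentration, 6.5 µM nominal | incubation = compound 30 min, challenge 1 h, detection 1 h | measured by = TR-FRET with Eu-cAMP and labeled anti-cAMP, 671 nm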
TLR9-MyD88 inh: inhibitors of human TLR9-MyD88 binding; Q9NR96+Q99836; CHO BLA complementation TLR9-MyD88, CCF4 FRET ratio; inhibition, % at 4.98 µM; 340,000 compounds, 0.21% hits; AID 504734;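 active means inhibition above the mean over all tested compounds plus 3 SD, cut at about 21% in these data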;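 further: 0% = DMSO only wells and 100% = clavulanate BLA inhibitor control wells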
Target sequence (Q99836 whole entry, looked up): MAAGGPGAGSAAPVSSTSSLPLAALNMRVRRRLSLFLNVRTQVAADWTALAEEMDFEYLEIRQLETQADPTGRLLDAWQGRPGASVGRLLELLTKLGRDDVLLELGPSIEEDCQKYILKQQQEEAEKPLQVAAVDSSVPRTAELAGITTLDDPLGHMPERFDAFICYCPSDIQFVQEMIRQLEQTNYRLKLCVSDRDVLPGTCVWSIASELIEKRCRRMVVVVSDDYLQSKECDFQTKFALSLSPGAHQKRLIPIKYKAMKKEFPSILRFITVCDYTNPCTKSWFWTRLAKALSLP
Target sequence (Q9NR96 whole entry, looked up): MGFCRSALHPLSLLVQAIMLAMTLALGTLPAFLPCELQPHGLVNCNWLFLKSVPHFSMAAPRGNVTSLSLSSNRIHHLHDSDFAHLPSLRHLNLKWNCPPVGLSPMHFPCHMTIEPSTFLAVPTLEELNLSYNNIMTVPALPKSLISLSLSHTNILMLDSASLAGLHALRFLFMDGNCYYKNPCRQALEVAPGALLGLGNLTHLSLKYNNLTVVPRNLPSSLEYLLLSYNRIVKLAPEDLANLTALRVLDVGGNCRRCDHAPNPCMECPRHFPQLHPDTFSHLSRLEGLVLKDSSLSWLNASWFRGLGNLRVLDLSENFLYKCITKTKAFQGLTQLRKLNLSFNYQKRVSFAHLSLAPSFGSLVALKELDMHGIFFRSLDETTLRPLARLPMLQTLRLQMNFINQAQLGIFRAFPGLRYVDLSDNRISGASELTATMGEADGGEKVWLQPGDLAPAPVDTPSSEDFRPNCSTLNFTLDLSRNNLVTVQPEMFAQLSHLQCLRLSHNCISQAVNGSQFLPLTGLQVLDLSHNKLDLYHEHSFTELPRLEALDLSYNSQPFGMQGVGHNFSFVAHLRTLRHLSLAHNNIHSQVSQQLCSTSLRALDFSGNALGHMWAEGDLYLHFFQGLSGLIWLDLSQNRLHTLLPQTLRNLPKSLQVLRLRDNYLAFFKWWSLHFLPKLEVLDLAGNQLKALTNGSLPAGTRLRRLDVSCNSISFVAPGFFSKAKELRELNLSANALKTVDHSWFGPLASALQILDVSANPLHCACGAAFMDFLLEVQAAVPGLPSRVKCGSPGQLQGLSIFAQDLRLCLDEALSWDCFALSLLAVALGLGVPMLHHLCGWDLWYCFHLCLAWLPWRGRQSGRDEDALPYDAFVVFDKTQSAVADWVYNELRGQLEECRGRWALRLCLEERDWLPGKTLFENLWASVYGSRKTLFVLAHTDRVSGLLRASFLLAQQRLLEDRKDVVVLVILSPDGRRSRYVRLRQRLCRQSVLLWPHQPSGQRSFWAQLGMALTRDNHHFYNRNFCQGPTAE
TLR4-MyD88 BLA: TLR4-MyD88 interaction inhibition in cells; O00206+Q99836; HeLa CL3-4 TLR4/MyD88 BLA complementation, FRET ratio; inhibition, % at 8.4 µM; 200,000 compounds, 0.18% hits; in the data active means inhibition above about 25%;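 further: 0% = vehicle and 100% = reference inhibitor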
MC4R barr ag: human MC4R beta-arrestin agonism confirmation. shares compounds with MC4R ag barr. U2OS MC4R beta-arrestin recruitment, luminescence; scaled DMSO 0%, Melanotan II 100%. activation, % at 8.9 µM. 2,400 compounds, 31% hits;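 active means mean activation across replicates above the hit cutoff set in the earlier primary screen, cut at about 8% in these data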
MOR DOR agonist: activates mu-delta opioid heterodimer, MC4R agonist counter-screen; shares compounds with MC4R ag barr; U2OS PathHunter beta-arrestin, beta-gal luminescence; percent of deltorphin B response, DMSO zero; activation, % at 9.2 µM; 2,400 compounds, 5.8% hits;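 active means mean activation across replicates exceeds the hit threshold derived in the earlier primary screen, cut at about 18% in these data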;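 further: 100% = deltorphin B at 0.9 µM final and 0% = DMSO alone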
Numbers without * were called inactive; x = not tested or not shown.

SMILES	MIN6 prolif	NOD2-RIPK2 inh	MC4R ag barr	MC4R antag cAMP	TLR9-MyD88 inh	TLR4-MyD88 BLA	MC4R barr ag	MOR DOR agonist
Cn1nc(C(=O)Nc2cccc(Cl)c2)cc1C(=O)Nc1cccc(Cl)c1	-3.4	-2.9	14.3*	25.1	3.1	x	2.3	6.9
COc1ccc(-c2cc(C(=O)Nc3ccccc3SC)no2)cc1OC	-1.6	0.1	39.3*	-4.9	-5.5	-11.1	3.0	13.2
CNS(=O)(=O)c1cccc(C(=O)OCC(=O)Nc2ccc(-c3nc4ccc(C)cc4s3)cc2)c1	-6.1	-1.3	15.6*	7.5	0.8	7.7	7.3	5.7
CCn1c2ccccc2c2cc(NC(=O)COc3ccccc3)ccc21	-1.0	1.3	25.9*	-6.6	7.4	-21.3	2.2	3.4
Cc1ccc(CCc2nnc(SCC(=O)Nc3cccc(Cl)c3)n2-c2ccccc2)o1	0.0	8.1	27.1*	-1.2	-19.1	7.8	3.0	7.6
CC1(C)Oc2ccc3ccc(=O)oc3c2/C(=C/Nc2ccc(O)cc2)C1=O	-5.9	5.0	11.0*	24.1	16.8	1.0	23.0*	5.0
CCCn1c(=O)n(N)c2ccccc21	0.1	-12.1	-2.4	21.2	0.4	11.5	x	x
COc1cccc(C(=O)NCCS(=O)(=O)NC2CCCC2)c1	-6.0	1.5	-3.8	8.3	1.7	x	x	x
COC(=O)c1sc(NC(=O)/C=C/c2ccc(C)o2)nc1C	-2.6	-6.1	12.3*	-1.4	6.3	9.1	4.3	1.2
COc1ccc(/C=N/NC(=O)Nc2cccc3nsnc23)cc1OC	0.1	-1.4	11.2*	1.0	0.4	-5.2	1.2	12.3
C/C(=N\NC(=O)Nc1ccccc1)c1ccc2ccccc2c1	-0.8	-3.8	20.7*	-0.5	-4.7	-8.9	3.8	6.5
COc1cc(NC(=O)CN2C(=O)CN(C)C2=O)c(C)cc1[N+](=O)[O-]	-0.8	-0.6	-2.9	-0.4	-5.6	3.3	x	x
O=C(CCCc1nc2ccccc2s1)NNC(=O)CCN1CCN(Cc2ccccc2)CC1	-2.2	-2.7	-0.6	1.7	-3.3	-3.7	x	x
Cc1ccc[n+](CC(=O)Nc2cc(C(F)(F)F)ccc2Cl)c1	-1.7	1.1	1.7	9.0	7.7	-3.9	x	x
COc1cccc2cc(-c3nnc(SCC(=O)Nc4cc(C(F)(F)F)ccc4Cl)n3N)oc12	-1.4	-3.8	21.1*	-0.3	-0.2	7.7	0.9	5.7
Cc1c([N+](=O)[O-])cc(C(=O)Nc2ccc(NC(=O)c3ccco3)cc2)cc1[N+](=O)[O-]	-3.7	-0.7	10.1*	-0.8	-10.3	x	-4.7	8.5
Cc1cccc(C(=O)OCC(=O)c2ccc3c(c2)OCCO3)c1O	-4.4	-9.3	11.2*	-0.9	-0.6	x	2.6	3.0
O=C(CSc1c(Cl)cccc1Cl)NC1CCCc2ccccc21 (configuration not stated)	0.0	17.0	31.1*	3.2	-5.0	-6.8	-2.8	3.9
COc1ccc2cc(CCNC(=O)c3ccc(S(=O)(=O)N4CCCC4)cc3)c(=O)[nH]c2c1	0.5	-15.0	-2.7	11.1	-19.2	x	x	x
O=C(COC(=O)c1ccc2ncsc2c1)Nc1ccccc1Cl	-0.7	-10.9	-1.3	0.7	6.6	x	x	x
Cc1cc(C)c2c(N)c(C(=O)Nc3ccccc3Br)sc2n1	-2.9	-1.6	10.0*	-0.6	5.2	x	-0.1	4.9
C=CCNc1nc(C(F)(F)F)nc2c1nnn2Cc1ccccc1Cl	1.4	-8.4	11.7*	-7.8	5.8	x	2.6	5.7
O=C(CCNC(=O)C1CCN(S(=O)(=O)c2ccccc2)CC1)Nc1cccc(C(F)(F)F)c1	-2.0	0.8	-2.9	-2.7	1.3	x	x	x
CN(C)CCNC(=O)COc1cccc(Cl)c1	-2.3	9.1	0.0	-8.8	0.4	10.3	x	x
COc1ccc(N2CCN(CC(=O)Nc3nnc(-c4ccccc4)s3)CC2)cc1	0.6	2.9	11.0*	2.6	-3.5	9.7	1.0	4.0
SMILES	MIN6 prolif	NOD2-RIPK2 inh	MC4R ag barr	MC4R antag cAMP	TLR9-MyD88 inh	TLR4-MyD88 BLA	MC4R barr ag	MOR DOR agonist
CCSc1nnc(-c2ccc(Cl)cc2)c2ccccc12	6.4	-21.6	18.8*	2.4	1.1	-17.6	-1.6	2.9
Cc1ccccc1S(=O)(=O)NCC1CCCO1 (configuration not stated)	-2.2	x	x	x	-10.1	x	x	x
O=C(CN1C(=O)NC2(CCc3ccccc32)C1=O)Nc1ccccc1C(F)(F)F (configuration not stated)	-2.5	-5.8	-0.7	2.8	-5.9	x	x	x
CCOC(=O)c1c(C)[nH]c(C)c1C(=O)COC(=O)c1cc(OC)cc(OC)c1	-1.6	0.0	-2.8	-2.9	3.7	0.1	x	x
CCOc1cc(/C=N/N=C(N)N)ccc1OCc1ccc(Cl)cc1	x	1.5	11.6*	-0.4	3.9	-1.1	10.9*	14.4
COc1ccc(-c2onc(C)c2-c2ccc(C(=O)OC(C)C)o2)c(O)c1	0.9	-5.2	11.7*	14.2	-1.2	-2.2	7.1	9.3
COc1cc(C(=O)NC(=S)Nc2ccc(NC(=O)c3ccco3)cc2)cc(OC)c1OC	-1.7	16.7	10.6*	-2.3	4.8	0.7	-0.4	4.5
CC(C)C[C@@H](COCc1cccc(C(F)(F)F)c1)N1CCN(C(=O)c2ccc(C(F)(F)F)cc2)CCC1=O	x	-10.8	x	x	x	x	x	x
C=CCN(c1ccccc1)S(=O)(=O)c1ccc(Cl)c(C(=O)OCC(=O)N(C)C2CCS(=O)(=O)C2)c1 (configuration not stated)	-0.1	-14.9	1.5	4.2	3.5	-7.0	x	x
CCC1(c2ccc(F)cc2)NC(=O)N(CC(=O)N2CCN(C(=O)c3ccco3)CC2)C1=O (configuration not stated)	-2.6	4.6	-1.9	14.6	0.3	x	x	x
O=c1c2cnn(-c3ccc(F)cc3)c2ncn1Cc1ccccc1	7.0	1.1	13.9*	2.9	3.8	9.4	-0.1	4.3
Cc1occc1C(=O)N(C)Cc1nc(-c2ccc(Cl)cc2)no1	-2.1	-2.1	0.0	9.1	-7.8	x	x	x
O=[N+]([O-])c1cccnc1N1CCN(c2ccc(F)cc2)CC1	-1.2	-9.4	0.3	0.0	1.8	10.0	x	x
CC(C)CCN1C(=O)c2ccc(C(=O)Nc3c[nH]c(=O)[nH]c3=O)cc2C1=O	-2.7	1.6	-0.1	-5.3	4.3	-5.9	x	x
Cc1cc(C)c(OCC(=O)Nc2ccc(NC(=O)c3ccco3)cc2)c([N+](=O)[O-])c1	x	-8.8	12.6*	3.9	5.0	-3.5	0.7	2.6
COc1cccc(-c2ccc(C#N)c(SCC(=O)NCCc3cccc(Cl)c3)n2)c1	-1.8	-19.2	13.0*	16.1	-1.4	14.0	18.0*	20.2*
O=C1OCCC1Sc1nc2ccccc2n1-c1ccccc1 (configuration not stated)	-0.6	-0.7	0.4	22.7	1.6	1.0	x	x
O=C(Nc1ccc(N2CCCC2)cc1)c1cccc(Cl)c1	-4.0	2.0	11.2*	-5.3	-0.8	x	-0.1	10.9
